Source: ChEMBL document CHEMBL3853320, “Discovery of Imidazoquinolines as a Novel Class of Potent, Selective, and in Vivo Efficacious Cancer Osaka Thyroid (COT) Kinase Inhibitors” (J Med Chem, 2016)
pIC50: −log10 of the molar value. Values belong to the compound of their own block, whether it stands above or below them.

How the values were obtained:
[1] = Octanol-water partition coefficient, log P of the compound by shake-flask method; type: physicochemical
[2] = target: T1, Mitogen-activated protein kinase kinase kinase 8 (Homo sapiens, UniProt P41279); experiment: Inhibition of human COT (66 to 395 residues) expressed in Sf21 cells using 5-Fluo-Ahx-AGAGSGQLIDSNleANSFVGTR-NH2 as substrate after 60 mins by caliper microfluidic mobility shift assay
[3] = Drug level in bile-duct cannulated Sprague-Dawley rat blood treated with N-(1-morpholinopropan-2-yl)-6-(8-(pyridin-4-yl)-1H-imidazo[4,5-c][1,7]naphthyridin-1-yl)benzo[d]thiazol-2-amine at 3 mg/kg, iv measured 1 to 4 hrs post dose; type: ADME, organism-based; details: in vivo
[4] = Drug level in bile-duct cannulated Sprague-Dawley rat urine treated with N-(1-morpholinopropan-2-yl)-6-(8-(pyridin-4-yl)-1H-imidazo[4,5-c][1,7]naphthyridin-1-yl)benzo[d]thiazol-2-amine at 3 mg/kg, iv measured over 8 hrs post dose; type: ADME, organism-based; details: in vivo
[5] = Drug level in bile-duct cannulated Sprague-Dawley rat feces treated with N-(1-morpholinopropan-2-yl)-6-(8-(pyridin-4-yl)-1H-imidazo[4,5-c][1,7]naphthyridin-1-yl)benzo[d]thiazol-2-amine at 3 mg/kg, iv measured over 8 hrs post dose; type: ADME, organism-based; details: in vivo
[6] = Drug level in bile-duct cannulated Sprague-Dawley rat bile treated with N-(1-morpholinopropan-2-yl)-6-(8-(pyridin-4-yl)-1H-imidazo[4,5-c][1,7]naphthyridin-1-yl)benzo[d]thiazol-2-amine at 3 mg/kg, iv measured over 8 hrs post dose; type: ADME, organism-based; details: in vivo
[7] = Drug level in bile-duct cannulated Sprague-Dawley rat kidney treated with N-(1-morpholinopropan-2-yl)-6-(8-(thiophen-2-yl)-1H-imidazo[4,5-c][1,7]naphthyridin-1-yl)benzo[d]thiazol-2-amine at 3 mg/kg, iv measured 8 hrs post dose; type: ADME, organism-based; details: in vivo
[8] = Drug level in bile-duct cannulated Sprague-Dawley rat urine treated with N-(1-morpholinopropan-2-yl)-6-(8-(thiophen-2-yl)-1H-imidazo[4,5-c][1,7]naphthyridin-1-yl)benzo[d]thiazol-2-amine at 3 mg/kg, iv measured 8 hrs post dose; type: ADME, organism-based; details: in vivo
[9] = Drug level in bile-duct cannulated Sprague-Dawley rat bile treated with N-(1-morpholinopropan-2-yl)-6-(8-(thiophen-2-yl)-1H-imidazo[4,5-c][1,7]naphthyridin-1-yl)benzo[d]thiazol-2-amine at 3 mg/kg, iv measured 8 hrs post dose; type: ADME, organism-based; details: in vivo
[10] = Drug level in bile-duct cannulated Sprague-Dawley rat liver treated with N-(1-morpholinopropan-2-yl)-6-(8-(thiophen-2-yl)-1H-imidazo[4,5-c][1,7]naphthyridin-1-yl)benzo[d]thiazol-2-amine at 3 mg/kg, iv measured 8 hrs post dose; type: ADME, organism-based; details: in vivo
[11] = target: T1, Mitogen-activated protein kinase kinase kinase 8; experiment: Inhibition of COT in LPS-stimulated human PBMC assessed as reduction in ERK1/2 phosphorylation incubated for 60 mins followed by LPS stimulation for 12 mins by flow cytometric analysis
Method in brief: (§1)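 Primary human PBMCs were stimulated with LPS. Read-outs were pERK, TNFα release, or p65 phosphorylation, each reported as IC50.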

[12] = target: T1, Mitogen-activated protein kinase kinase kinase 8; experiment: Inhibition of COT in LPS-stimulated human PBMC assessed as reduction in TNFalpha release incubated for 1 hr followed by stimulation with LPS for 4 hrs by HTRF assay; method in brief: as §1

T1 sequence (P41279 whole entry, the tested form may be a part): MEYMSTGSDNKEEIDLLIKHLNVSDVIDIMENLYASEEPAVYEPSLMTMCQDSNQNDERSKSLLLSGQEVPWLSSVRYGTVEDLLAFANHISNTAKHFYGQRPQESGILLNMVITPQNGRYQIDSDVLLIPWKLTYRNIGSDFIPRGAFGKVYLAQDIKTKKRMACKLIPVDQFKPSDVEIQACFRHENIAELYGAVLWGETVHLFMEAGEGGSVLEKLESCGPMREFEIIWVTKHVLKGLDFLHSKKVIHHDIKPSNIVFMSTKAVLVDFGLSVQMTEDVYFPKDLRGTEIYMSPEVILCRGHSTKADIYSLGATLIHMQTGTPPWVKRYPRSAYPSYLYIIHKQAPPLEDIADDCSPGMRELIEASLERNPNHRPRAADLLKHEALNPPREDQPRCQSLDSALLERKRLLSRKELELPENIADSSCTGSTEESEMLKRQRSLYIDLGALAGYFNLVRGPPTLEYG

logP [1]: 4 | pIC50 [2]: 7.40
SMILES: c1nc2ccc(-n3cnc4cnc5cnc(-c6ccsc6)cc5c43)cc2[nH]1

pIC50 [2]: 6.17
SMILES: c1cncc(-c2cc3c(cn2)ncc2ncn(-c4ccc5nc[nH]c5c4)c23)c1

Drug metabolism [3]: Metabolite_Detected | Drug metabolism [4]: Metabolite_Detected | Drug metabolism [5]: Metabolite_Detected | Drug metabolism [6]: Metabolite_Detected
SMILES: CC(CN1CCOCC1)Nc1nc2ccc(-n3cnc4c(=O)[nH]c5cnc(-c6ccncc6)cc5c43)cc2s1 (centres undefined)

pIC50 [2]: 5.89
SMILES: Cc1ccc(-c2cc3c(cn2)ncc2ncn(-c4ccc5nc[nH]c5c4)c23)cc1

Drug metabolism [7]: Metabolite_Detected | Drug metabolism [8]: Metabolite_Detected | Drug metabolism [9]: Metabolite_Detected | Drug metabolism [10]: Metabolite_Detected
SMILES: CC(CN1CCOCC1)Nc1nc2ccc(-n3cnc4c(=O)[nH]c5cnc(-c6cccs6)cc5c43)cc2s1 (centres undefined)

pIC50 [11]: 6.21 | pIC50 [12]: 5.90 | pIC50 [2]: 7.42
SMILES: C[C@@H](CN1CCOCC1)Nc1ccc2cc(-n3cnc4cnc5cnc(-c6ccncc6)cc5c43)ccc2n1

pIC50 [2]: 5.89
SMILES: C1=C(c2cc3c(cn2)ncc2ncn(-c4ccc5nc[nH]c5c4)c23)CCCC1

Further lines, the compound ahead of its results:

SMILES: c1cc(-c2cc3c(cn2)ncc2ncn(-c4ccc5nc[nH]c5c4)c23)ccn1
pIC50 [2]: 7.00

SMILES: c1ccc(-c2cc3c(cn2)ncc2ncn(-c4ccc5nc[nH]c5c4)c23)cc1
pIC50 [2]: 7.05

SMILES: N#CCc1ccc(-n2cnc3cnc4ccc(-c5ccsc5)cc4c32)cc1
logP [1]: 4.9 | pIC50 [2]: 5.59

SMILES: N#CCc1ccc(-n2cnc3cnc4cc(Cl)c(-c5ccsc5)cc4c32)cc1
logP [1]: 5.4 | pIC50 [2]: 6.10

SMILES: c1nc2ccc(-n3cnc4cnc5cnc(-c6cn[nH]c6)cc5c43)cc2[nH]1
pIC50 [2]: 6.82

SMILES: Clc1cc2c(cn1)ncc1ncn(-c3ccc4nc[nH]c4c3)c12
pIC50 [2]: < 5.00
